# Experimental data reported in ChEMBL document CHEMBL1944515 (J Med Chem, 2012).
# Activity calls are given as the source filed them. The rule behind the calls is not given here.
# Experiments:
# [1] = test system: MCF7; test: Cytotoxicity against human MCF7 cells after 72 hrs by MTT assay; type: functional, cell-based; conditions: MCF7, 72 h
# [2] = test system: HeLa; test: Induction of apoptosis in human HeLa cells assessed as PARP cleavage at 50 to 100 nM after 24 to 48 hrs by Western blot analysis; type: functional, cell-based
# Outline: (§1)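 HeLa cells were treated for 24 or 48 h, washed in ice-cold PBS and lysed on ice for 30 min; lysates were spun at 15000g, 4 °C. 20 μg protein per lane on SDS-PAGE (7.5–15%), then PVDF. Blocked overnight at 4 °C, primary antibodies 2 h at room temperature, peroxidase secondary 60 min, ECL detection. Blots were reprobed for β-actin as loading control.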
# [3] = test system: HeLa; test: Induction of apoptosis in human HeLa cells assessed as decrease in XIAP protein expression at 50 to 100 nM after 24 to 48 hrs by Western blot analysis; type: functional, cell-based; outline: as §1
# [4] = test system: CCRF-CEM; test: Cytotoxicity against human CEM cells after 72 hrs by MTT assay; type: functional, cell-based
# Outline: (§2)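 Cells seeded at 8 × 10^3 per well and left 18 h at 37 °C, 5% CO2, then given fresh medium with compound at a range of concentrations for 72 h; DMSO at most 0.25% final. Viability read by MTT relative to 0.25% DMSO-treated cells. […] LoVoDoxo kept in Ham's F12 with 0.1 μg/mL doxorubicin; A549-T12 kept in DMEM with 12 nM paclitaxel.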
# [5] = test system: HT-29; test: Anticancer activity against human HT-29 cells xenografted in BALB/c nude mouse assessed as tumor growth inhibition at 100 mg/kg, ip administered on days 0,2 and 4 relative to vehicle treated control; type: functional; conditions: HT-29, ip, route intraperitoneal, read-out: TGI
# Outline: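 HT-29 cells in log phase, suspended at 1 × 10^7 cells/mL in serum-free RPMI 1640, were inoculated (0.2 mL) into dorsal hypodermis of nude mice. At ~300 mm3, 18 mice were randomised to vehicle or two treatment groups (six per group). Dosing was 100 mg/kg ip in DMSO (0.01 mL/g) on days 0, 2 and 4. Caliper tumour volume V = LW²/2 and body weight were tracked versus vehicle.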
# [6] = Cytotoxicity against human CEM/VBL100 cells after 72 hrs by MTT assay; type: functional, cell-based; conditions: CEM/VBL100, 72 h; outline: as §2
# [7] = species on record: Bos taurus; test: Displacement of [3H]colchicine from bovine tubulin at 5 uM by DEAE-cellulose filter method
# Outline: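 Inhibition of [3H]colchicine binding was measured in mixtures of 1 μM tubulin, 5 μM [3H]colchicine and 5 μM test compound. Results are percent inhibition of binding.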
# [8] = test system: HeLa; test: Induction of apoptosis in human HeLa cells assessed as late apoptotic cells at 100 nM after 48 hrs by FITC conjugated annexin-V/PI staining-based flow cytometry (reference value: 2.9%); type: functional
# [9] = test system: HeLa; test: Induction of apoptosis in human HeLa cells assessed as early apoptotic cells at 100 nM after 48 hrs by FITC conjugated annexin-V/PI staining-based flow cytometry (reference value: 9.6%); type: functional
# Outline: (§3)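 Flow cytometry of HeLa cells after 24 or 48 h exposure, double-stained with annexin-V-FITC and propidium iodide. Excitation at 488 nm, emission at 525 nm (FITC) and 585 nm (PI). Quadrants scored as live, early apoptotic, late apoptotic or necrotic cells.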
# [10] = test system: HeLa; test: Induction of apoptosis in human HeLa cells assessed as increase in annexin-V positive apoptotic cells at 50 to 100 nM by FITC conjugated annexin-V/PI staining-based flow cytometry; type: functional, cell-based; conditions: TDE = time-dependent effect; outline: as §3
# [11] = test system: HeLa; test: Induction of cell cycle arrest in human HeLa cells assessed as G2/M phase cells at 60 nM after 24 hrs by flow cytometry; type: functional
# Outline: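 Exponentially growing HeLa cells (5 × 10^5) were treated 24 h at 15–250 nM. Cells were fixed in ice-cold 70% ethanol, lysed with RNase A/0.1% Triton X-100 buffer and stained with propidium iodide. DNA content was measured by flow cytometry to score G2/M fraction. Mean ± SEM of three independent experiments.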
# [12] = Inhibition of bovine tubulin polymerisation after 20 mins by turbidimetric analysis; parameters: species or system Bos taurus
# Outline: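 Bovine brain tubulin at 10 μM was preincubated with varying compound concentrations in glutamate buffer at 30 °C, cooled to 0 °C, and 0.4 mM GTP added. Samples were warmed to 30 °C and assembly followed by turbidity at 350 nm.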
# [13] = biological target: T1, M-phase inducer phosphatase 3 (Homo sapiens) (UniProt P30307); test: Induction of cdc2 (Tyr15) dephosphorylation in human HeLa cells at 50 to 100 nM after 24 hrs by Western blot analysis
# T1 sequence (whole entry): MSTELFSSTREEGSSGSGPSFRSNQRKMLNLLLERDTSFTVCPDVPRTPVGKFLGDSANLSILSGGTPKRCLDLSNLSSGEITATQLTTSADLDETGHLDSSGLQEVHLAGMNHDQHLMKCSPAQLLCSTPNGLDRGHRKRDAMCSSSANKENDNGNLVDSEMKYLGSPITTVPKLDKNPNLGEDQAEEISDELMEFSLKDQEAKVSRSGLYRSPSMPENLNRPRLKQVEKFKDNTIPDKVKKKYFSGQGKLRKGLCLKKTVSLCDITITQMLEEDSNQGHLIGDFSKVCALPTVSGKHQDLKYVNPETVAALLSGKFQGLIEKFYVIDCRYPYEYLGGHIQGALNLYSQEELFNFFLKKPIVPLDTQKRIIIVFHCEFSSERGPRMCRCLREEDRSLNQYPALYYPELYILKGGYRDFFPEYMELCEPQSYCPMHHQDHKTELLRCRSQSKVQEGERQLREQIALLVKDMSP
# [14] = test system: LoVo; test: Cytotoxicity against human doxorubicin-resistant LoVo cells after 72 hrs by MTT assay; type: functional, cell-based; outline: as §2
# [15] = test system: HeLa; test: Induction of mitochondrial depolarization in human HeLa cells assessed as JC1 aggregate level after 48 hrs by JC1-based fluorescent staining (reference value: 99.2%); type: functional
# Outline: (§4)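 Mitochondrial membrane potential in HeLa cells after 24 or 48 h incubation, measured with the JC-1 dye by flow cytometry. Aggregates read as red (590 nm) and monomers as 530 nm; output is the percentage of depolarized cells. Mean ± SEM of three independent experiments.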
# [16] = test system: HeLa; test: Induction of cell cycle arrest in human HeLa cells assessed as decrease in G1 phase cells at 15 to 250 nM after 24 hrs by flow cytometry; type: functional, cell-based
# Outline: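 5 × 10^5 exponentially growing HeLa cells were treated with 15–250 nM for 24 h, fixed in ice-cold 70% ethanol, then treated with lysis buffer containing RNase A and 0.1% Triton X-100. PI staining of DNA content, read by flow cytometry. Mean ± SEM of three independent experiments.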
# [17] = test system: HeLa; test: Induction of mitochondrial depolarization in human HeLa cells at 50 to 100 nM by JC1-based fluorescent staining; type: functional, cell-based; conditions: TDE = time-dependent effect; outline: as §4
# [18] = biological target: T1, M-phase inducer phosphatase 3 (Homo sapiens); test: Induction of cdc25c phosphorylation in human HeLa cells at 50 to 100 nM after 24 hrs by Western blot analysis
compound,measurement,setting,value
CCOc1ccc(-c2nnnn2-c2cc(OC)c(OC)c(OC)c2)cc1,IC50,[1],2.3 nM
same,Activity,[2],Active
same,Activity,[3],Active
same,IC50,[4],3.1 nM
same,inhibition in vivo at 100 mg/kg,[5],66%
same,IC50,[6],0.7 nM
same,inhibition,[7],78%
same,Activity,[8],27.7%
same,Activity,[9],34.4%
same,Activity,[10],tde
same,Activity,[11],>80%
same,IC50,[12],1100 nM
same,induction,[13],Active
same,IC50,[14],0.7 nM
same,Activity,[15],0.09%
same,Activity,[16],Active
same,Activity,[17],tde
same,induction,[18],Active
